The subject of experiment [1] is CHO-K1. Put plainly: Cytotoxicity against CHOK1 cells assessed as reduction in cell viability. The class given is cell-based. Conditions: Cricetulus griseus.
The subject of experiment [2] is Mycobacterium tuberculosis. Put plainly: Antimycobacterial activity against Mycobacterium tuberculosis H37Rv. The class given is functional. The essentials: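 Drug-sensitive M. tuberculosis H37Rv grown in a glycerol-containing medium; MIC99 is the minimum concentration that inhibits growth of 99% of the bacterial population.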

SMILES strings stand for the structures. pIC50: −log10 of the molar value. ≈ marks a conversion by molar mass, not a printed value.

On to `CC(=O)O[C@H]1C[C@@]2(C)[C@@H](C[C@@H](O)[C@H]3[C@@]4(C)CC[C@@H](O)[C@@H](C)[C@@H]4CC[C@@]32C)/C1=C(\CCC=C(C)C)c1n[nH]c(=S)o1`, for which, in experiment [1], the pIC50 was 4.15. The compound also came in with an MIC99 in experiment [2] of 80 µM (≈ 45.8 µg/mL).
For `CCCc1noc(/C(CCC=C(C)C)=C2\[C@@H](OC(C)=O)C[C@@]3(C)[C@H]2C[C@@H](O)[C@H]2[C@@]4(C)CC[C@@H](O)[C@@H](C)[C@@H]4CC[C@@]23C)n1` the same measures were 4.17 and 80 µM (≈ 46.6 µg/mL).
The like results for `CC(=O)O[C@H]1C[C@@]2(C)[C@@H](C[C@@H](O)[C@H]3[C@@]4(C)CC[C@@H](O)[C@@H](C)[C@@H]4CC[C@@]32C)/C1=C(\CCC=C(C)C)c1nc(C)no1` were, in that order, 4.32 and over 125 µM.
`CCCS(=O)(=O)NNC(=O)/C(CCC=C(C)C)=C1\[C@@H](OC(C)=O)C[C@@]2(C)[C@H]1C[C@@H](O)[C@H]1[C@@]3(C)CC[C@@H](O)[C@@H](C)[C@@H]3CC[C@@]12C`: in experiment [1], the pIC50 is 4.10. In experiment [2], this compound displayed an MIC99 of 40 µM (≈ 25.5 µg/mL).
The like results for `CCS(=O)(=O)NNC(=O)/C(CCC=C(C)C)=C1\[C@@H](OC(C)=O)C[C@@]2(C)[C@H]1C[C@@H](O)[C@H]1[C@@]3(C)CC[C@@H](O)[C@@H](C)[C@@H]3CC[C@@]12C` were, in that order, 4.11 and 40 µM (≈ 24.9 µg/mL).
For `CC(=O)O[C@H]1C[C@@]2(C)[C@@H](C[C@@H](O)[C@H]3[C@@]4(C)CC[C@@H](O)[C@@H](C)[C@@H]4CC[C@@]32C)/C1=C(\CCC=C(C)C)C(=O)NNS(=O)(=O)c1ccc(C)cc1` the same measures were 4.32 and over 125 µM.
For `CC(=O)O[C@H]1C[C@@]2(C)[C@@H](C[C@@H](O)[C@H]3[C@@]4(C)CC[C@@H](O)[C@@H](C)[C@@H]4CC[C@@]32C)/C1=C(\CCC=C(C)C)C(=O)NNS(=O)(=O)c1ccc(Cl)cc1` the same measures were 4.27 and over 125 µM.
For the compound `CC(=O)O[C@H]1C[C@@]2(C)[C@@H](C[C@@H](O)[C@H]3[C@@]4(C)CC[C@@H](O)[C@@H](C)[C@@H]4CC[C@@]32C)/C1=C(\CCC=C(C)C)c1n[nH]c(=O)o1`, in experiment [1], the pIC50 was 4.09. Moreover, in experiment [2], the MIC99 turned out to be 80 µM (≈ 44.5 µg/mL).
As to `CCCCS(=O)(=O)NNC(=O)/C(CCC=C(C)C)=C1\[C@@H](OC(C)=O)C[C@@]2(C)[C@H]1C[C@@H](O)[C@H]1[C@@]3(C)CC[C@@H](O)[C@@H](C)[C@@H]3CC[C@@]12C`, in experiment [1], the pIC50 was 4.30. For the same compound, the MIC99 in experiment [2] is over 125 µM.
For `CC(=O)O[C@H]1C[C@@]2(C)[C@@H](C[C@@H](O)[C@H]3[C@@]4(C)CC[C@@H](O)[C@@H](C)[C@@H]4CC[C@@]32C)/C1=C(\CCC=C(C)C)c1nc(-c2ccc(F)cc2)no1` the same measures were 4.11 and over 125 µM.
For `CCc1noc(/C(CCC=C(C)C)=C2\[C@@H](OC(C)=O)C[C@@]3(C)[C@H]2C[C@@H](O)[C@H]2[C@@]4(C)CC[C@@H](O)[C@@H](C)[C@@H]4CC[C@@]23C)n1` the same measures were 4.14 and over 125 µM.
In the case of `CCCCCCC(=O)O[C@@H]1CC[C@@]2(C)[C@@H](CC[C@@]3(C)[C@H]2[C@H](O)C[C@H]2/C(=C(\CCC=C(C)C)C(=O)O)[C@@H](OC(C)=O)C[C@@]23C)[C@@H]1C`, the pIC50 in experiment [1] is 4.44. This compound also yielded an MIC99 in experiment [2] of 5 µM (≈ 3.14 µg/mL).
The like results for `CO[C@H]1C[C@@]2(C)[C@@H](C[C@@H](O)[C@H]3[C@@]4(C)CC[C@@H](O)[C@@H](C)[C@@H]4CC[C@@]32C)/C1=C(\CCC=C(C)C)C(=O)O` were, in that order, 4.54 and 18.7 µM (≈ 9.14 µg/mL).
For `CC(=O)O[C@H]1C[C@@]2(C)[C@@H](C[C@@H](O)[C@H]3[C@@]4(C)CC[C@@H](O)[C@@H](C)[C@@H]4CC[C@@]32C)/C1=C(\CCCC(C)C)C(=O)NNS(C)(=O)=O` the same measures were 4.01 and 10 µM (≈ 6.11 µg/mL).
For `CC(=O)O[C@H]1C[C@@]2(C)[C@@H](C[C@@H](O)[C@H]3[C@@]4(C)CC/C(=N\O)[C@@H](C)[C@@H]4CC[C@@]32C)/C1=C(\CCC=C(C)C)C(=O)O` the same measures were 3.79 and 2.5 µM (≈ 1.32 µg/mL).
Take `CC(C)=CCC/C(C(=O)NNS(C)(=O)=O)=C1/[C@@H](O)C[C@@]2(C)[C@H]1C[C@@H](O)[C@H]1[C@@]3(C)CC[C@@H](O)[C@@H](C)[C@@H]3CC[C@@]12C`: the pIC50 in experiment [1] is 4.49. The compound further yielded an MIC99 in experiment [2] of 40 µM (≈ 22.7 µg/mL).
The like results for `CC(=O)O[C@H]1C[C@@]2(C)[C@@H](C[C@@H](O)[C@H]3[C@@]4(C)CC[C@@H](O)[C@@H](C)[C@@H]4CC[C@@]32C)/C1=C(\CCC=C(C)C)C(=O)NNS(C)(=O)=O` were, in that order, 4.04 and 10 µM (≈ 6.09 µg/mL).
Turning to `CCO[C@H]1C[C@@]2(C)[C@@H](C[C@@H](O)[C@H]3[C@@]4(C)CC[C@@H](O)[C@@H](C)[C@@H]4CC[C@@]32C)/C1=C(\CCC=C(C)C)C(=O)O`, the pIC50 in experiment [1] is 4.32. In experiment [2], this compound showed an MIC99 of 0.8 µM (≈ 0.402 µg/mL).
Regarding `CC(=O)O[C@H]1C[C@@]2(C)[C@@H](C[C@@H](O)[C@H]3[C@@]4(C)CC[C@@H](O)[C@@H](C)[C@@H]4CC[C@@]32C)/C1=C(\CCC=C(C)C)C(=O)O` [FUSIDIC ACID], in experiment [1], the pIC50 was under 3.71. In experiment [2], the MIC99 was determined as 0.6 µM (≈ 0.31 µg/mL).

Broadly, the pIC50 is the negative decadic logarithm of the IC50, by convention in mol/L. As usually defined, the MIC99 is an inhibitory concentration at the 99% level, which refers to growth in some studies and to a panel of isolates in others.
